About 1,000 (0.33%) of roughly 300,000 compounds were called active. Many of the other results were omitted from the sample, so actives are more common in it than they were. Values without a mark were called inactive.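 How the source made its calls: active means inhibition above the mean of all tested compounds plus 3 SD, set per screening campaign (cut at about 45% in these data); inactive means the rest.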

For the assay, the system named is HCV core protein (residues 1-106) dimerization. As to the kind of experiment: blockers of core106 self-association – biochemical, TR-FRET, high-throughput, primary screen (AID 1899). To be noted: TR-FRET GST/Flag-core106 dimerization, 1536-well; at 5 µM; hits give high values. The method, boiled down:
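System: GST/Flag-tagged HCV core106 proteins. Incubation: compound-protein-antibody incubation 4 h at 22.5 °C. Technique: HTRF with 340 nm excitation, 617/671 nm emission. Medium: KF-containing HEPES buffer, pH 7.45, DTT, CHAPS, BSA. Read-out: inhibition (%) from 671 over 617 nm ratio. Also added: Eu(K)-anti-GST 90 ng/mL plus XL665-anti-Flag 1 µg/mL.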
With `Cc1ccc(Cc2cnc(NC(=O)/C(C#N)=C/c3ccc(-c4cccc([N+](=O)[O-])c4)o3)s2)cc1`, the inhibition was 46.7% (active). Under `Cc1ccc(NC(=O)CN(C)C(=O)COC(=O)C(C)(C)Oc2ccc(Cl)cc2)cc1` stands 2.08%. As for `O=C(COc1ccc([N+](=O)[O-])cc1)Nc1ccc(N2CCCC2)cc1`, the inhibition is 9.26%.

On to `CCCc1nc2c(c(=O)c3ccccc3n2C)c(=O)n1C1CCCCCC1`, for which the inhibition was 10.2%. Under `COc1ccc(S(=O)(=O)N2CCOC2CNC(=O)C(=O)NCc2ccc(F)cc2)cc1` (stereo unspecified) stands -0.93%; under `O=C(N/N=C/C=C/c1ccco1)c1cccs1`, 11.6%; under `CN(CCC(=O)Nc1cc(S(=O)(=O)N(C)C)ccc1Cl)CC(=O)Nc1ccc(F)cc1`, -16.6%.

Take `COc1ccc(N2CCN(C(=O)CSc3nc4cc(OC)c(OC)cc4cc3C#N)CC2)cc1`: the inhibition is 53.1% (active). As to `CC(C)=CCc1c(O)c(CC=C(C)C)c2occ(-c3ccc(O)cc3)c(=O)c2c1O`, the inhibition is -3.16%.

For the compound `O=C(NC1CCCCC1)C1CCCN(S(=O)(=O)c2ccc(Br)s2)C1` (stereo unspecified), the inhibition is 3.6%. `CC(C(=O)O)n1cnc2sc3c(c2c1=O)CCCC3` (stereo unspecified): the inhibition is 0.01%. Under `O=C(Cc1coc2ccc3ccccc3c12)NCc1cccs1` stands 10.5%; under `Cc1ccc(S(=O)Cc2ccc(C(=O)N3CCN(C4CCCCC4)CC3)o2)cc1` (stereo unspecified), 2.42%; under `C=CCN1C=C2C(=O)C(C)(OC(=O)CCc3ccccc3)C(=O)C=C2C=C1c1ccc(C#N)cc1` (stereo unspecified), 49% (active). Under `CC(C)c1ccc(C2C(C(=O)c3ccco3)=C(O)C(=O)N2CC2CCCO2)cc1` (stereo unspecified) stands -4.24%; under `O=C(NNC(=S)NC(=O)c1cn(-c2ccccc2)nc1-c1ccccc1)c1ccncc1`, -3.87%; under `Cc1cccc(C2=N/C(=C/c3cccs3)C(=O)O2)c1`, 2.89%. Under `COc1ccc(NC(=O)CCNC(=O)Cn2ccc3ccccc3c2=O)c(OC)c1` stands -5.48%; under `Cc1noc(/C=C/c2ccco2)c1S(=O)(=O)N1CCC(C(=O)N2CCc3ccccc32)CC1`, 66.4% (active); under `O=C(Nc1ccccc1C(=O)O)c1ccc(N2C(=O)C3CC=CCC3C2=O)cc1` (stereo unspecified), -0.72%.

As to `C=CCOC(=O)C1=C(C)OC(N)=C(C#N)C1c1ccc(F)cc1` (stereo unspecified), the inhibition was -4.37%. Under `CN(C(=O)COC(=O)c1cc(-c2ccco2)nc2ccccc12)C1CCS(=O)(=O)C1` (stereo unspecified) stands 77.2% (active); under `O=C(c1ccccc1)N1CCN(C(=O)c2cc3nc(-c4ccccc4)cc(C(F)(F)F)n3n2)CC1`, -5.71%. As for `C=CCC(Nc1ccccc1)c1cccc(OC)c1OC` (stereo unspecified), the inhibition is 2.92%. Take `COc1cccc(NC(=O)c2ccccc2N(Cc2ccccc2)S(C)(=O)=O)c1`: the inhibition was 1.86%.

Turning to `CCc1ccc(NC(=O)CN2C(=O)CSC2=O)cc1`, the inhibition is -2.17%. Under `Cc1cc(S(=O)(=O)N2CCOCC2)ccc1OCC(=O)Nc1cccc(C(F)(F)F)c1` stands 0.78%; under `CCOc1ccc(C(=O)Nc2ccncc2)cc1`, -4.79%.

With `CCOc1ccc(NC(=O)c2ccc(NC(=O)COC(=O)c3ccc(NC(=O)CC#N)cc3)cc2)cc1`, the inhibition is 62.4% (active).

In the case of `Cc1cc(/C=C2/C(=N)N3C(=NC2=O)SN=C3S(C)(=O)=O)c(C)n1-c1ccccc1`, the inhibition is 18.8%. As for `CCOC(=O)C1=C(C)NC(C)=C(C(=O)OCC)C1C1=COCCO1`, the inhibition is -7.86%. Under `O=c1[nH]c(SCc2ccccc2)nnc1-c1ccccc1` stands 4.19%; under `COc1ccc2c(CN3CCN(S(=O)(=O)c4cccs4)CC3)cc(=O)oc2c1`, 11.7%; under `COc1ccc(S(=O)(=O)N/N=C\c2ccc(OC)c(COc3ccc(C)cc3[N+](=O)[O-])c2)cc1`, 56% (active).

For the compound `CN1C(=O)/C(=C/c2ccco2)SC1=Nc1cccc(C(=O)O)c1`, the inhibition was 1.21%.

Turning to `O=C(c1cc(C(=O)N2CCN(c3ccc(F)cc3)CC2)cc([N+](=O)[O-])c1)N1CCN(c2ccc(F)cc2)CC1`, the inhibition is 19%. On to `CS(=O)(=O)C1=NN2C(=N)/C(=C\c3ccc(OCCOc4ccccc4)cc3)C(=O)N=C2S1`, for which the inhibition is 18.8%. Consider `CCC(C)Cn1c(O)cc2nn(-c3nc4ccccc4s3)c(=O)c-2c1C` (stereo unspecified), for which the inhibition is 55.2% (active). Under `N#Cc1cccc(NC(=O)CN2CCCCCC2)c1` stands -0.12%; under `O=C(N/N=C/c1ccc(O)cc1)/C(=C/c1ccc([N+](=O)[O-])cc1)NC(=O)c1ccccc1`, 10.4%. Under `O=C(Cc1ccc(S(=O)(=O)N2CCOCC2)s1)NCCC(c1ccccc1)c1ccccc1` stands 44.1%; under `Cc1cccc(C)c1NC(=O)CN1C(=O)C(C)Oc2ccccc21` (stereo unspecified), 5.55%; under `COc1ccc(/C=C/C(=O)NC(=S)N2CCCC(C(N)=O)C2)cc1` (stereo unspecified), -10.7%.

With `COc1ccc(OC)c(NC(=O)Cc2cccs2)c1`, the inhibition was 14.6%. Under `CC(C)c1ccccc1OCC(O)CN(CC(O)COc1cccc2ccccc12)C(C)C` (stereo unspecified) stands -10.3%.

Take `C[C@@H]1CC[C@@]2(OC1)O[C@H]1C[C@H]3[C@@H]4CC=C5C[C@@H](O)[C@H](O)C[C@]5(C)C4CC[C@]3(C)[C@H]1[C@@H]2C` (stereo partly specified): the inhibition was -14.2%. As for `O=C(CCCN1C(=O)/C(=C/c2ccccc2)SC1=S)Nc1ccc(O)cc1`, the inhibition was 0.73%.

As for `CC(C(=O)N=Nc1c(O)n(C)c2ccc(Br)cc12)n1cnc2ccccc2c1=O` (stereo unspecified), the inhibition was 11.6%. Under `Cc1ccc(C(=O)O)cc1-c1ccc(/C=C2\SC(=O)N(CC(=O)Nc3ccc4c(c3)OCO4)C2=O)o1` stands 4.8%; under `Cc1ccc(NC(=O)c2csc3c2CCCC3)cc1`, 5.39%. Take `CCOc1cc(NC(=S)NCCCOC)c(OCC)cc1NC(=O)c1ccco1`: the inhibition was -1.9%.

In the case of `CCOc1ccc2c(c1)C(c1ccc(C)cc1)=NNC(c1ccc(C)cc1)=N2`, the inhibition is 6.95%.

As to `CC1=C(/C=C/C(C)=C/C=C/C(C)=C/C=C/C=C(C)/C=C/C=C(C)/C=C/C2=C(C)CCCC2(C)C)C(C)(C)CCC1`, the inhibition was 69.5% (active). On to `CS(=O)(=O)c1ccc2c(c1)SC1=NC(=O)/C(=C/c3ccco3)C(=N)N12`, for which the inhibition is 79.4% (active). Under `COc1ccccc1N(CC(=O)Nc1ccc(C(F)(F)F)cc1)S(C)(=O)=O` stands -4.98%.

On to `O=C1CN(C(=O)COc2c(Cl)cccc2Cl)c2ccccc2N1`, for which the inhibition is 1.42%. Under `COc1ccc(/C=N\NC(=O)c2sc(N)nc2C)cc1OC` stands 1.3%; under `c1ccc(CSc2nnc(-c3ccco3)c(-c3ccco3)n2)cc1`, 63.8% (active); under `O=C(O)CSc1nccn1-c1cccc(Cl)c1`, -3.31%. Turning to `CN(NC(=O)C1CC(=O)N(c2ccccc2)C1)C1=NS(=O)(=O)c2ccccc21` (stereo unspecified), the inhibition was 1.86%.

As to `CCCCC1=CC2=CC(=O)C(C)(OC(=O)CC)C(=O)C2=CN1CCCOC(C)C` (stereo unspecified), the inhibition is 2.27%. Under `O=C(N=C1SC2CS(=O)(=O)CC2N1c1cc(Cl)ccc1Cl)C1CC1` (stereo unspecified) stands -2.57%.

As to `CCN(CC(=O)NC1CCS(=O)(=O)C1)c1nc(-c2cccnc2)nc2ccccc12` (stereo unspecified), the inhibition is -0.09%. Under `CCNC(=O)c1sccc1-n1cccc1` stands 0.55%. Under `Cc1ccc(N2NC(=O)/C(=C/C=C/c3ccco3)C2=O)cc1C` stands 13.5%; under `Cc1ccc(CN(N=Nc2nonc2N)c2nonc2N)c(C)c1`, 0.98%; under `N#CC1=C(N)Oc2c(sc3ccccc23)C1c1ccco1` (stereo unspecified), 54.5% (active). With `O=C(NCc1cccs1)c1cc(-c2ccccn2)nc2ccc(Br)cc12`, the inhibition was 49.3% (active). On to `CCn1cc(C(=O)N2CC(C)CC(C)C2)c(=O)c2cc(S(=O)(=O)N3CCCC3)ccc21` (stereo unspecified), for which the inhibition was -3.07%. Turning to `CCOC(=O)/C=c1\s/c(=C\c2ccc(C#N)cc2)c(=O)n1CC(=O)Nc1cccc(C)c1C`, the inhibition was 11.6%. Under `COc1ccccc1N1CCN(CC(=O)NC(=O)NCc2ccco2)CC1` stands -7.99%; under `O=C(COc1ccc(/C=N/NC(=O)c2ccc(O)cc2)cc1)Nc1ccc([N+](=O)[O-])cc1`, 55.5% (active). Under `CC(=O)c1c(Nc2ccccc2)sc(C(=O)c2ccccc2)c1C` stands -11.1%; under `CCOc1ccccc1NC(=O)Cn1nnc(C(=O)NCc2cccs2)c1N`, -5.57%; under `O=C(Cc1ccc(S(=O)(=O)N2CCCC2)s1)NC1CCCCCC1`, 48% (active). Turning to `C=CCOc1ccc(Cl)cc1CNCCCN1CCOCC1`, the inhibition was 12.2%. Turning to `Cc1c(-c2cccc(Cl)c2)nc2ccccc2c1C(=O)OCC(=O)N(C)C1CCS(=O)(=O)C1` (stereo unspecified), the inhibition was 1.86%.

With `COc1ccc(NC(=O)c2cc(-c3cc(OC)c(OC)c(OC)c3)nc3ccccc23)c(OC)c1`, the inhibition is -2.9%. As for `Cc1ccc(C(=O)c2coc3ccc(O)c(CN(C)C)c23)cc1`, the inhibition is -5.01%. Under `O=C(Nc1ccncc1)c1cc(-c2ccccn2)nc2ccc(Br)cc12` stands -6.91%. On to `N#C/C(=C\c1ccc(-c2cccc([N+](=O)[O-])c2)o1)C(=O)NCCN1CCOCC1`, for which the inhibition is -14.4%. As to `Cc1cc(C2=NNC(=Nc3ccc(S(=O)(=O)N4CCOCC4)cc3)SC2)c(C)n1CC1CCCO1` (stereo unspecified), the inhibition is 55.5% (active). Under `O=c1cc(O)nc(SCc2ccccc2Cl)[nH]1` stands -5.09%; under `Cc1noc(/C=C/c2ccco2)c1S(=O)(=O)N1CCC(C(=O)Nc2ccc(Cl)cn2)CC1`, 9.46%. On to `C=C1CCN([C@@H](Cc2ccccc2)C(=O)N2CCOCC2)S(=O)(=O)c2ccccc21`, for which the inhibition is 5.65%. For `O=C(O)Cc1sc(-c2ccccc2)nc1-c1cccs1`, the inhibition was 5.73%.

As to `NC(=O)CCN1CCN(S(=O)(=O)/C=C/c2ccccc2)CC1`, the inhibition was 0.92%.

For `CCOC(=O)Cn1c(=O)oc2cc(S(=O)(=O)N(C)Cc3ccco3)ccc21`, the inhibition is -1.55%. Under `CN1/C(=c2/s/c(=C3/C(=O)N(c4ccccc4)NC3=Nc3ccccc3)n(C)c2=O)C(C)(C)c2ccccc21` stands 21.6%; under `O=C(Nc1ccc(S(=O)(=O)Nc2nccs2)cc1)c1cc(-c2ccncc2)nc2ccccc12`, 76% (active); under `Cc1ccc(C(=O)N/C(=C\c2cn(S(=O)(=O)N(C)C)c3ccccc23)C(=O)N2CCCC2)cc1`, 15.1%. Under `O=C(NCCN1CCN(C(=O)c2cccc([N+](=O)[O-])c2)CC1)C(=O)NCc1ccc(Cl)cc1` stands -0.22%; under `COc1cc(-c2cc(C(=O)OCC(=O)Nc3ccc4c(c3)OCO4)c3ccccc3n2)cc(OC)c1OC`, 46.1% (active). For the compound `O=c1cc(CN2CCN(S(=O)(=O)/C=C/c3ccccc3)CC2)c2ccc(O)cc2o1`, the inhibition was 52.2% (active). Under `O=C(C1CCCN(S(=O)(=O)c2ccccc2)C1)N1CCN(c2ccc(F)cc2)CC1` (stereo unspecified) stands -13.8%.

For the compound `CSc1nc(-c2ccco2)nn1C(=O)CCc1ccccc1`, the inhibition was -2.5%.

On to `CC(=O)N1CCN(C(=O)c2cc(-c3ccc(C)o3)nc3ccccc23)CC1`, for which the inhibition was 1.32%. Under `CCCCCCCCCCCCCCCC(=O)OC/C=C(C)/C=C/C=C(C)/C=C/C1=C(C)CCCC1(C)C` stands 2.75%; under `Nc1c(-c2ccc(F)cc2)cnc2ncnn12`, 0.37%.

For `COc1ccc(/C=N/NC(=O)c2cc(-c3cccc(C)c3)nc3ccccc23)cc1O`, the inhibition is 4.37%. Under `CC(C)(C)CC(=O)Nc1nnc(SCC(=O)NCc2cccs2)s1` stands 10.5%; under `Cc1cc(C(=O)N/N=C/c2ccc(O)c([N+](=O)[O-])c2)c(C)n1-c1ccc(F)cc1`, 70.4% (active); under `COc1cc(NC(=O)C2=CC(c3ccc(C)cc3)=NS(=O)(=O)N2C)cc(OC)c1OC`, 1.17%.

Consider `CC1CCCN(c2ccc(C(=O)NCCc3ccccc3)cn2)C1` (stereo unspecified), for which the inhibition is -2.49%.

Turning to `CC(C)NC(=O)NC(=O)COC(=O)c1ccc(NC(=O)CC#N)cc1`, the inhibition is -2.82%. `CCOC(=O)C1(CC2CCCCO2)CCN(Cc2nc(-c3cccs3)oc2C)CC1` (stereo unspecified): the inhibition is -1.21%.

These data come from PubChem BioAssay AID1899 (The Scripps Research Institute Molecular Screening Center, 2009).
